Legend:
MCF7 [1] = assay: Drug uptake in human MCF7 cells at 0.5 to 1.0 MBq/mL after 1 hr in normoxic condition by gamma counting; format: ADME, cell-based; conditions: mcf7, 1 h
Method in brief: (§1)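 MCF-7 cells in RPMI 1640 with 10% FBS were seeded at 100,000 cells/well and grown 24 h, then held 4 h normoxic (5% CO2) or hypoxic (5% CO2/95% N2 chamber, 37 °C). ¹⁸F-labeled tracer (0.5–1.0 MBq/mL in PBS) was added for 1 h at 37 °C. Cells were washed twice with PBS, lysed in 1 M NaOH, and gamma counted. Uptake is expressed as % of added activity; 6 replicates.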

MCF7 [2] = assay: Drug uptake in human MCF7 cells at 0.5 to 1.0 MBq/mL after 1 hr in hypoxic condition by gamma counting; format: ADME, cell-based; conditions: mcf7, 1 h; method in brief: as §1
[3] = 1-Octanol-phosphate buffer partition coefficient, log P of the compound at pH 7.4 after 30 mins by shake-flask method; format: physicochemical
Method in brief: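 Shake-flask: about 0.01–0.1 mg/mL compound shaken in 1-octanol and 50 mM phosphate buffer (pH 7.4) for 30 min at room temperature. Equal amounts of each phase quantified by HPLC UV absorbance (C18, isocratic ethanol:water). Triplicate, mean ± SD.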

[4] = Drug metabolism of the compound assessed as reduction rate assessed per unit of enzyme in anoxic conditions in presence of bovine milk xanthine oxidase; format: physicochemical; conditions: cattle
Method in brief: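 Xanthine oxidase in PBS (0.118 unit) added to 0.29 mM xanthine (reducing substrate) plus 0.12 mM nitroaromatic (oxidizing substrate) in 50 mM PBS pH 7.5 at 37 °C. Solutions argon-degassed 20 min; sealed cuvette. Rate taken from initial absorbance loss at λmax (>325 nm) or at the 249 nm isosbestic point, converted to nmol/min via extinction coefficients. Triplicate, mean ± SD.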

MCF7 [5] = assay: Drug uptake in human MCF7 cells at 0.5 to 1.0 MBq/mL after 1 hr measured 60 mins post wash out in normoxic condition by gamma counting; format: ADME, cell-based; conditions: mcf7, 1 h
Method in brief: (§2)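 MCF-7 cells were preconditioned 4 h normoxic or hypoxic (5% CO2/95% N2), then given ¹⁸F tracer (0.5–1.0 MBq/mL) for 1 h at 37 °C. Radioactive medium was replaced with fresh RPMI 1640 (10% FBS) for a further 1 h under the same oxygen condition. Cells were then PBS-washed, lysed in 1 M NaOH and gamma counted. Retained activity is given as % of added.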

MCF7 [6] = assay: Drug uptake in human MCF7 cells at 0.5 to 1.0 MBq/mL after 1 hr measured 60 mins post wash out in hypoxic condition by gamma counting; format: ADME, cell-based; conditions: mcf7, 1 h; method in brief: as §2
MCF7 [7] = assay: Drug uptake in human MCF7 cells at 30 GBq/umol after 1 hr in hypoxic condition by gamma counting; format: ADME, cell-based; conditions: mcf7, 1 h
Method in brief: (§3)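 MCF-7 cells were grown in RPMI 1640 with 10% FBS and 1% P/S, seeded at 100,000 cells/well, and cultured 24 h at 37 °C in 5% CO2. They were then kept 4 h in a sealed chamber flushed with 5% CO2/95% N2 (10 L/min, 15 min). ¹⁸F-tracer (0.5–1.0 MBq/mL in PBS) was added for 1 h at 37 °C under hypoxia. Cells were PBS-washed twice, lysed in 1 M NaOH, and gamma-counted; uptake is % of added activity, n=6.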

MCF7 [8] = assay: Drug uptake in human MCF7 cells at 30 MBq/umol after 1 hr in hypoxic condition by gamma counting; format: ADME, cell-based; conditions: mcf7, 1 h; method in brief: as §3
MCF7 [9] = assay: Drug uptake in human MCF7 cells at 0.3 MBq/umol after 1 hr in hypoxic condition by gamma counting; format: ADME, cell-based; conditions: mcf7, 1 h; method in brief: as §3

SMILES | Drug uptake (MCF7 [1]) | Drug uptake (MCF7 [2]) | logD at 0.5 h [3] | Drug metabolism [4] [nmol/min/U] | also measured
O=[N+]([O-])c1ncccc1NCc1cn(CC[18F])nn1 | Active | Active |  |  | 
O=[N+]([O-])c1cnc(NCc2cn(CCF)nn2)s1 |  |  | 0.79 | 277 | 
O=[N+]([O-])c1cnc(NCc2cn(CC[18F])nn2)s1 | Active | Active |  |  | Drug uptake (MCF7 [5]): Active; Drug uptake (MCF7 [6]): Active
O=[N+]([O-])c1nccn1CC(O)C[18F] (stereo unspecified) [[18F]FLUOROMISONIDAZOLE] |  |  |  |  | Drug uptake (MCF7 [7]): 3.9%; Drug uptake (MCF7 [8]): 3.2%; Drug uptake (MCF7 [9]): 1.1%
O=[N+]([O-])c1nccn1CC(O)CF (stereo unspecified) [FLUOROMISONIDAZOLE] |  |  |  | 37 | 
O=[N+]([O-])c1ncccc1NCc1cn(CCF)nn1 |  |  | 0.04 | 58 | 

Now from value to compound, other results behind:

Drug uptake (MCF7 [1]) | Drug uptake (MCF7 [2]) | logD at 0.5 h [3] | Drug metabolism [4] [nmol/min/U] | SMILES | also measured
 | Not Active |  |  | O=[N+]([O-])c1ccnn1Cc1cn(CC[18F])nn1 | 
Active | Active |  |  | O=[N+]([O-])c1nccn1Cc1cn(CC[18F])nn1 | 
 |  | 0.03 | 20 | O=[N+]([O-])c1ccnn1Cc1cn(CCF)nn1 | 
 |  | -0.41 | 36 | O=[N+]([O-])c1nccn1Cc1cn(CCF)nn1 | 
